FN deposit inh – fibronectin deposition inhibition; AH1F fibroblasts, Alexa488-fibronectin deposition fluorescence, overnight; inhibition, % at 12.6 µM; hit rate 0.086% among 350,000;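 active = mean inhibition across replicates of 30% or more, regardless of how many single replicates reach that level; inconclusive = mean under 30% yet at least half of replicates reach 30%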;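 also: positive control wells lacked labelled fibronectin entirely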
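Assay system: AH1F fibroblasts / Quantity: 10000 cells per well / Medium: DMEM plus 2% serum, read in PBS / Reagent: labelled fibronectin 24 nM / Dosing: single dose, pinned / Times: 1 h cell attachment, overnight exposure to compound and label / Signal: fluorescence, ex 485 nm, em 525 nm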
PGC1a acetyl inh – PGC1a acetylation modulation, inhibitor mode. hit rate 0.17% among 350,000. U2OS PGC1a acetylation, AlphaScreen anti-acetyl-lysine; with virally co-expressed GCN5 acetyltransferase. inhibition, % at 15.6 µM;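 active = every replicate shows inhibition of at least 40%; inconclusive = mean inhibition at least 40% but some replicate below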;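 also: 0% = neutral control wells and 100% = positive control wells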
EWS-Fli block – blocks EWS/Fli oncoprotein-driven transcription; A673 NR0B1-luciferase reporter, viability-normalised; inhibition, % at 12.6 µM; hit rate 0.67% among 350,000; AID 651661;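 active = mean inhibition of at least 50% after viability correction, with every replicate also passing that limit; inconclusive = mean reaches 50% but only one of two replicates passes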;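 also: firefly luciferase signal divided by Alamar Blue viability fluorescence both relative to DMSO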
PAX8 reporter – lowers PAX8-driven luciferase in RMG-I cells | AID 652154 | RMG-I TPO-luciferase reporter, SteadyGlo, 24 h | hit rate 1.2% among 360,000 | inhibition, % at 12.6 µM;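 active = mean replicate inhibition at least 60% with every replicate also reaching 60%; inconclusive = only one of the two criteria is met; inactive = mean below 60% and not all replicates reaching 60%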;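 also: luciferase light reporting Pax8 driven TPO promoter activity; plate controls were median of neutral control wells for no effect and mitoxantrone controls for full effect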
CFTR F508del cor – correctors of CFTR F508del function in bronchial epithelial cells; CFBE cells, YFP halide quenching; stimulated with forskolin plus potentiator P3; % fluorescence drop versus neutral controls; activity (quench increase), % at 7.58 µM; hit rate 0.36% among 350,000; AID 720511;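 active = mean added fluorescence quench of at least 8% versus neutral control, with both replicates also reaching 8%; inconclusive = only one of the mean or replicate conditions met; inactive = mean below 8% and not both replicates reaching 8%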;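 also: cells transiently co-express mutant CFTR-F508del with the halide-sensitive YFP; corrector assay measuring rescue of mutant channel to the surface after 24 h compound exposure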
HIV Env fusion – blocks HIV Env-driven cell-cell fusion. HeLa-JRFL Env/CEM21 cell fusion, luciferase. inhibition, % at 12.3 µM. hit rate 1.1% among 360,000. AID 651610;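 active = mean replicate inhibition score of at least 50 and every replicate individually at or above 50; inconclusive = only one of the two criteria met; inactive = mean below 50 and not all replicates reaching 50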;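 also: 0% = plate neutral controls and 100% = maraviroc near 300 nM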
* hit, by the source's call; i = inactive; ? = inconclusive; · = no result shown; [ ] = another dose, or the depositor's remark. Hits are enriched below; roughly 2.3% of the tested compounds scored in any of these assays.

SMILES	FN deposit inh	PGC1a acetyl inh	EWS-Fli block	PAX8 reporter	CFTR F508del cor	HIV Env fusion
CC(C)NC(=O)N(C)C[C@@H]1OCCCC[C@H](C)Oc2ccc(NC(=O)Nc3ccc(C(F)(F)F)cc3)cc2C(=O)N([C@H](C)CO)C[C@@H]1C	-25	0	7	32	3	14[16.7 µM]
CCc1cnc(N2[C@@H](C#N)[C@@H](c3ccc(C#CC(C)C)cc3)[C@@H]2CO)s1	5	-7	-8	113*	-1	·
CCOC(=O)CCc1ccc(NC(=O)/C=C/c2ccc([N+](=O)[O-])o2)cc1	3	·	51*	40	0	-315
OC[C@@H]1[C@H](c2ccc(C#CC3(O)CCCC3)cc2)[C@H]2CN(Cc3cccnc3)CCCCN12	·	3	2	-17	1	·
O=C(C[C@H]1C[C@@H]2c3cc(NS(=O)(=O)c4ccc(F)cc4)ccc3O[C@@H]2[C@H](CO)O1)NCc1ccc(-c2ccccc2)cc1	-4	0	4	65*	3	32[16.7 µM]
Cc1ccc(C)c(CSc2nc3[nH]ncc3c(=O)[nH]2)c1	3	·	58*	11	16*	-7
c1ccc2[nH]c(CCCCCc3nc4ccccc4[nH]3)nc2c1	·	-2	7	5	-1	7
C[C@H](CO)N1C[C@H](C)[C@H](CN(C)C(=O)Nc2ccc(F)cc2)Oc2ccc(NC(=O)c3ccncc3)cc2C1=O	5	0	-4	-7	-1	·
O=S(=O)(N[C@@H]1CC[C@@H](CCNS(=O)(=O)c2ccccc2Cl)O[C@@H]1CO)c1ccccc1	·	5	-3	-2	-1	-42[16.7 µM]
CO[C@H]1CN(C)C(=O)c2cc(NC(=O)CC(F)(F)F)ccc2OC[C@@H](C)NC[C@H]1C	-9	·	·	·	-3	·
CCOC(=O)c1oc2cccc(O)c2c1C	-4	2	·	·	·	-263
C[C@H]1CN([C@@H](C)CO)C(=O)Cc2cc(N(C)C)ccc2O[C@H]1CN(C)Cc1ccc(C(=O)Nc2ccccc2N)cc1	-8	·	·	·	·	·
Cc1ccccc1-c1ccc2c(c1)O[C@@H](CN(C)C(=O)Nc1ccc(C(F)(F)F)cc1)[C@@H](C)CN([C@@H](C)CO)S2(=O)=O	4	11	24	14	-8	6[16.7 µM]
O=C1C=C(c2ccccc2)CC(c2cccs2)C1n1cnc([N+](=O)[O-])c1 (stereo not drawn)	·	19	·	·	·	·
COc1ccc(NCC(=O)n2c(C)c(C)c3ccccc32)cc1	-2	-1	25	10	9.4*	-146
CN(C)C(=O)[C@@H]1[C@@H](CO)[C@@H]2Cn3c(ccc(C4=CCCC4)c3=O)[C@H]1N2CC1CC1	0	·	1	·	-1	·
CO[C@H]1CN(C)C(=O)c2ccc(NC(=O)Nc3ccccc3F)cc2OC[C@@H](C)N(C(C)=O)C[C@@H]1C	·	-2	-6	-16	1	-1[16.7 µM]
C[C@@H]1CCCCO[C@H](CN(C)Cc2ccc3c(c2)OCO3)[C@H](C)CN([C@H](C)CO)C(=O)c2cc(NC(=O)Nc3cccc4ccccc34)ccc2O1	·	-5	8	8	-3	3[16.7 µM]
O=c1c2cc(N3CCOCC3)ccc2[nH]c(=S)n1Cc1ccc(Cl)cc1	41*	-6	·	·	·	-36
O=C1NNC(c2ccccc2)=N/C1=C\c1ccco1	3	0	-3	-16	-1	4
C[C@@H]1CN([C@H](C)CO)C(=O)Cc2cc(NS(=O)(=O)c3ccccc3)ccc2O[C@@H]1CN(C)CC1CCCCC1	·	·	64*	-3	0	-20[16.7 µM]
COc1ccc(CN(C)C[C@@H]2OCCCC[C@H](C)Oc3ccc(NS(=O)(=O)c4ccc(OC)cc4)cc3C(=O)N([C@@H](C)CO)C[C@@H]2C)cc1	1	10	69*	-9	3	-2[16.7 µM]
CC(=O)c1cccc(-c2ccnc3c2CC(C(=O)NCc2ccco2)O3)c1 (stereo not drawn)	-4	-52	49	3	13*	-6
CC1CCc2sc(C(=O)Nc3nnc(SCc4ccc(F)cc4)s3)cc2C1 (stereo not drawn)	·	94*	·	·	·	·
C[C@H](CO)N1C[C@H](C)[C@H](CN(C)Cc2ccccc2)OCCCC[C@H](C)Oc2ccc(NC(=O)Nc3ccccc3)cc2C1=O	5	-4	-1	-5	0	75*[16.7 µM]
SMILES	FN deposit inh	PGC1a acetyl inh	EWS-Fli block	PAX8 reporter	CFTR F508del cor	HIV Env fusion
CCCNC1=C(N(C(C)=O)c2cccc(F)c2)C(=O)c2ccccc2C1=O	14	8	7	109*	·	78*
c1ccc(-c2nc3ccccc3nc2-c2ccc(CN3CCC(c4nc5ccccc5[nH]4)CC3)cc2)cc1	-8	·	13	11	1	22
CN(C[C@H]1N[C@@H](CO)[C@@H]1c1ccc(C2=CCCC2)cc1)C(=O)c1ccncc1	21	-19	42	81*	-7	·
O=C(Nc1cccc(Br)c1)c1ccc2c(c1)SC1=NS(=O)(=O)CCN12	-5	-41	28	88*	2	14
O=C(CCl)Nc1ccc(-c2ccccc2)cc1	14	-21	64*	46	-5	-5
COc1cc(/C=C2\N=C(c3ccccc3)NNC2=O)cc(OC)c1OC	-16	4	56*	44	7	-126
C[C@H](NC(=O)c1ncn2c1C(=O)NC[C@H]2C)c1ccccc1	10	·	-8	3	-2	-25
COc1ccccc1-c1nc(SCC(=O)Nc2ccccc2F)n[nH]1	7	·	46	28	-2	70*
O=[N+]([O-])c1ccc(-c2nc(C(Cl)Cl)c3ccccc3n2)cc1	6	3	67*	3	-2	74*
C[C@H](CO)N1C[C@H](C)[C@H](CN(C)Cc2ccc(-c3ccccc3)cc2)Oc2ccc(NS(C)(=O)=O)cc2CC1=O	·	-5	·	-1	0	-7[16.7 µM]
Cc1ccc(NC2=C/C(=N\S(=O)(=O)c3cccs3)c3ccccc3C2=O)c(C)c1	·	93*	·	·	·	·
COC(=O)c1c(NC(=O)CN2CCN(c3ccccc3Cl)CC2)sc(C)c1C	34*	·	·	1	·	13
Cc1ccc(/C=N/NC(=O)c2csc3c2CCCC3)cc1	·	-2	·	·	·	·
CCN1C(=O)[C@H]2[C@@H](c3ccc(C)cc3)N3C(=O)N(c4ccc(C(F)(F)F)cc4)C(=O)[C@@]3(CC(C)C)[C@H]2C1=O	-5	-22	-6	12	-4	115*

High-throughput results as filed in PubChem.
